Bioassay records: PubChem, The Scripps Research Institute Molecular Screening Center
Compounds with a hit are over-represented: about 2.4% of the library has one in this group of screens.
MC4R barr agon = activates human MC4R beta-arrestin recruitment; hit rate 0.98% among 360,000; U2OS MC4R beta-arrestin complementation, luminescence; percent of melanotan II response, DMSO zero; P32245; activation, % at 8.9 µM;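 active means activation above a per-plate cutoff, the mean activation of sample wells on that plate plus 3 SD, cut at about 8% in these data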
MOR-DOR inv ag = inverse agonists of human mu-delta opioid receptor heterodimerization; inhibition, % at 9.3 µM; P35372+P41143; hit rate 0.21% among 340,000; cell-based MOR-DOR heterodimer luminescence, inverse agonism; AID 504357; in the data active means inhibition above about 22%, passing the limit was not always enough;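 further: 0% = cells with DMSO and 100% = wells without cells with DMSO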
Target sequence (P35372 whole entry, looked up): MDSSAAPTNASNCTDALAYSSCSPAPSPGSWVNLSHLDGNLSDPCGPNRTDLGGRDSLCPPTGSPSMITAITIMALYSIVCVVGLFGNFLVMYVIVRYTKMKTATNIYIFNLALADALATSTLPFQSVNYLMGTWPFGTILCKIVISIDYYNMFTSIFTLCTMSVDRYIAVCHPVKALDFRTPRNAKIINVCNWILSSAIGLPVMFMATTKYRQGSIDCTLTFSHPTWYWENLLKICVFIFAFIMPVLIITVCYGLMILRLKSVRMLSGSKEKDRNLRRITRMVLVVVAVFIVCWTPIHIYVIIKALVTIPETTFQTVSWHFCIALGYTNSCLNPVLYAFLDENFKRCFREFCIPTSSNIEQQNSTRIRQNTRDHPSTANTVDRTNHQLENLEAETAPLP
Target sequence (P41143 whole entry, looked up): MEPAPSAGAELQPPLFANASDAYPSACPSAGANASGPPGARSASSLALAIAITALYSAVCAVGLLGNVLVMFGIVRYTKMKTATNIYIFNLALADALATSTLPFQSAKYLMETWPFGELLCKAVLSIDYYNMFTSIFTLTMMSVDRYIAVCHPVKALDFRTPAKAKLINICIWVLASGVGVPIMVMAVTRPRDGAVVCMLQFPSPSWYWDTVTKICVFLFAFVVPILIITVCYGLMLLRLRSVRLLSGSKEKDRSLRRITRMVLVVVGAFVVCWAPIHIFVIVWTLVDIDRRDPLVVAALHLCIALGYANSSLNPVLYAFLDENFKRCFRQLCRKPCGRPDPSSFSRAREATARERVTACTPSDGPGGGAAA
HTR5A ag = activates human HTR5A in OPRM1-OPRD1 agonist counter-screen | AID 504692 | activation, % at 9.3 µM | hit rate 0.61% among 340,000 | HTR5A agonist assay, luminescence, cell-based; in the data active means activation mostly above about 9.5%, no sharp cut-off; inactive means mostly below about 7.6%;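 further: 0% = cells with vehicle only and 100% = reference agonist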
MC4R antag cAMP = human MC4R antagonism in cAMP assay. MC4R-expressing cells, MTII-stimulated cAMP, LANCE TR-FRET. P32245. inhibition, % at 6.5 µM. hit rate 0.48% among 360,000;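 active means inhibition above its plate's cutoff, the mean of tested wells on that plate plus 3 SD, cut at about 29% in these data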;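 further: 0% = Melanotan II alone and 100% = Melanotan II plus saturating MCL0020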
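Assay system: U2OS cells stably expressing human melanocortin 4 receptor (MC4R) / Dosing: 6.5 µM / Timing: compound 30 min, challenge 1 h, detection 1 h / Measured by: Eu-cAMP/anti-cAMP TR-FRET, emission 671 nm / Replicates: singlicate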
HTR5A inv ag = HTR5A inverse agonism, opioid heterodimer counter-screen; P47898; HTR5A cell line, luminescence; inhibition, % at 9.3 µM; hit rate 0.083% among 340,000; AID 504634; in the data active means inhibition mostly above about 23%, no sharp cut-off; inactive means mostly below about 18%;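 further: 0% = cells with DMSO and 100% = no-cell wells with DMSO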
MOR-DOR ag = OPRM1-OPRD1 heterodimerization agonism | cells, luminescence | activation, % at 9.3 µM | hit rate 0.3% among 340,000 | AID 504326; in the data active means activation above about 18%;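 further: 0% = vehicle-treated cells and 100% = reference agonist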
U2OS cAMP counter = U2OS forskolin cAMP inhibition counter-screen; shares compounds with MC4R antag cAMP; parental U2OS, LANCE TR-FRET; inhibition, % at 6.5 µM; hit rate 26% among 1,600; AID 602193;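 active means mean inhibition over triplicates above the low-control well mean plus 3 SD, set per campaign, cut at about 13% in these data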;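 further: signal is single emission at 671 nm which falls as cellular cAMP rises; 0% = forskolin-stimulated wells and 100% = buffer without forskolin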
MC4R antag conf = human MC4R cAMP antagonism confirmation. MC4R-expressing cells, MTII-stimulated cAMP, TR-FRET. AID 602195. inhibition, % at 6.5 µM. hit rate 27% among 1,600. shares compounds with MC4R antag cAMP; in the data active means inhibition above about 29%;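 further: 0% = agonist stimulated wells alone and 100% = agonist stimulated wells plus saturating reference antagonist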
Starred values were filed as active, the others as inactive; x = no result shown.

SMILES	MC4R barr agon	MOR-DOR inv ag	HTR5A ag	MC4R antag cAMP	HTR5A inv ag	MOR-DOR ag	U2OS cAMP counter	MC4R antag conf
COc1ccc(NC(=O)CSc2c3c(nc4cc(Cl)ccc24)CCCC3)cc1OC	-2	-4	-5	17	14	1	x	x
CCS(=O)(=O)c1ccc2oc(Nc3cccc(OC)c3)nc2c1	1	-9	3	31*	-8	2	1	-9
Cc1ccccc1COc1cccc(/C=N/NC(=O)c2nnn(-c3nonc3N)c2C)c1	4	-3	-1	32*	-12	1	3	9
COc1cccc(C(=O)Nc2ccc(S(=O)(=O)Nc3cc(C)nc(C)n3)cc2)c1	-1	7	-2	29*	5	-1	-1	-1
Cc1ccnn1CCC(=O)N1CCCC(CCC(=O)NCc2ccccc2F)C1 (stereo unspecified)	1	1	8	29*	-22	0	0	3
CN(CC(=O)NCCCc1ccccc1)Cc1ccc(Br)cc1	5	-21	9	30*	-32	5	-3	-1
N#C/C(=C\c1ccc(C#N)cc1)C(=O)c1ccccc1	0	3	2	1	-8	-1	x	x
COc1ccc(-c2cc(C(=O)OCC(=O)N3CCCCC3)c3ccccc3n2)cc1OC	0	-6	5	37*	-19	1	3	15
O=C(Nc1cccc(C(F)(F)F)c1)c1cc(-c2ccco2)on1	0	-25	4	-3	3	4	x	x
COc1ccc(-n2c(C)cc(C(=O)COC(=O)c3cc(NC(=O)c4cccs4)c(OC)c(OC)c3)c2C)cc1	0	19	-2	2	4	-4	x	x
Cc1nnsc1C(=O)NC1CCCc2c1cnn2-c1ccc(C(C)(C)C)cc1 (stereo unspecified)	-3	-5	4	6	-19	1	x	x
CSCCC(NS(=O)(=O)/C=C/c1ccccc1)C(=O)NCCc1ccc(S(N)(=O)=O)cc1 (stereo unspecified)	1	12	1	-6	-2	-2	x	x
NNc1nc(Nc2ccc([N+](=O)[O-])cc2)nc(N2CCCCCC2)n1	0	19	-3	3	16	-4	x	x
Cc1cccc(Cn2ncc(Cl)c(Cl)c2=O)c1	-2	-15	0	37*	21	3	32*	50*
C/C(=N\NC(=O)c1ccccc1Cl)c1ccccn1	-3	20	-1	29*	3	-4	29*	23
CCN(CC)CCOc1ccc2c(c1)C(=NO)c1cc(OCCN(CC)CC)ccc1-2	-1	2	5	-9	-22	0	x	x
O=CN1CCN(C(=O)CC(c2ccccc2)c2cc(Br)ccc2O)CC1 (stereo unspecified)	-1	8	0	0	1	-2	x	x
COC(=O)C1=C(C(=O)OC)SC2(S1)C(C(=O)OC)=C(C(=O)OC)SC1=C2c2cc(C)cc(C)c2NC1(C)C	-2	17	1	53*	-51	-3	15*	40*
Cn1ccsc1=NC(=O)c1ccc(Cl)c([N+](=O)[O-])c1	0	-13	-1	35*	4	3	4	-1
CC(C)C1Cc2ccccc2-c2[nH]c(=S)[nH]c(=O)c21 (stereo unspecified)	4	x	x	36*	x	x	21*	48*
